# Tests used:
# [1] = Gd blood plasma clearance in rats; format: in vivo; conditions: rat, after 10 μmol/kg i.v., exponential decay fit, n=4/time point
# In short: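 After i.v. probe injection, rat blood plasma sampled over 2 h (n = 4 per time point). Gadolinium quantified by HPLC/ICP-MS. Plasma concentration–time data fitted to exponential decay to give clearance half-life.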
# [2] = Gd biodistribution in ex vivo rat tissue by ICP-MS
# In short: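 Rats dosed i.v. with 10 μmol/kg probe. Tissues harvested ex vivo 1 and 14 days post-injection. Gadolinium measured by ICP-MS and expressed as % injected dose per gram of tissue.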
# [3] = system: CCl4 mouse model of liver fibrosis; test: Molecular MR imaging of liver fibrosis, CCl4 mouse model, 7.0 T; format: in vivo
# In short: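 C57BL6 mice received i.p. CCl4 0.4 μL/g (1:5 in olive oil) twice weekly for 10 weeks; controls received olive oil. Mice were imaged at baseline and 1 week after the last dose at 7.0 T under 1–2% isoflurane, using ungated T1-weighted RARE (TE 4.5 ms, factor 8, TR 600 ms) before and up to 30 min after i.v. 10 μmol/kg. Liver–muscle ΔCNR was analysed as AUC and at the time of maximal difference between fitted exponential curves. Analysis was blinded.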
# Gd elimination route = format: in vivo; conditions: rat, 24-hour collection period, % of the Gd recovered
# [4] = system: BDL rat model of liver fibrosis; test: Molecular MR imaging of liver fibrosis, BDL rat model, 1.5 T; format: in vivo; conditions: for ΔCNR at 15 minutes post CM-101 / Area under the ΔCNR curve (AUC), liver vs muscle: 1.5 T
# In short: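 Male CD rats underwent common bile duct ligation or sham surgery and were imaged at day 19. Imaging at 1.5 T under 1–2% isoflurane used respiratory-gated 3D inversion-recovery FLASH (TI 250 ms, TE 2.44 ms, effective TR ~1000 ms), before and up to 30 min after i.v. 10 μmol/kg. ΔCNR was liver-minus-muscle SNR, giving AUC and ΔCNR at the maximal diseased–control difference time. R1 maps (TI 50–1000 ms) were acquired pre and 30 min post and fitted voxelwise. Analysis was blinded.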
# [5] = In vivo plasma stability/metabolites by HPLC-ICP-MS; parameters: species or system rat; conditions: HPLC-ICP-MS of blood plasma
# In short: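 Rat plasma sampled over 2 h after i.v. probe injection. HPLC/ICP-MS separated intact probe from any metabolites. Intact probe expressed as percentage of circulating gadolinium at each time point.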
# [6] = baseline mice, n=11, 10 μmol/kg i.v.
# [7] = sham rats, n=11, 10 μmol/kg i.v.
structure (smiles),measurement,setting,value
CC(C)C[C@H](NC(=O)[C@@H]1CSSC[C@H](NC(=O)[C@H](Cc2c[nH]cn2)NC(=O)[C@H](Cc2c[nH]c3ccccc23)NC(=O)[C@H](CCCCNC(=O)CCC(C(=O)O)N2CCN(CC(=O)O)CCN(CC(=O)O)CCN(CC(=O)O)CC2)NC(=O)CNC(=O)CCC(C(=O)O)N2CCN(CC(=O)O)CCN(CC(=O)O)CCN(CC(=O)O)CC2)C(=O)N[C@@H]([C@@H](C)O)C(=O)N[C@@H]([C@@H](C)O)C(=O)N[C@@H](CCCCNC(=O)CCC(C(=O)O)N2CCN(CC(=O)O)CCN(CC(=O)O)CCN(CC(=O)O)CC2)C(=O)N[C@@H](Cc2ccccc2)C(=O)N2CCC[C@H]2C(=O)N[C@@H](Cc2c[nH]cn2)C(=O)N[C@@H](Cc2c[nH]cn2)C(=O)N[C@@H](Cc2ccc(O)cc2)C(=O)N1)C(=O)N[C@@H](Cc1ccc(O)cc1)C(=O)N[C@@H](Cc1ccc(-c2ccccc2)cc1)C(N)=O (stereo partly drawn) [CM-101],Gd blood plasma clearance half-life t1/2,[1],6.8 ± 2.4 min
same,Fold drop of tissue Gd levels from 24-hours to 14 days,[2]; rat tissues,about 10 fold
same,Tissue Gd levels at 24-hours (upper bound over all tissues),"[2]; rat, all tissues, 24 hours after CM-101 injection",< 3.9±0.6 %ID/g
same,"Gd (% ID/g) @ 24-hours, Bone","[2]; rat, bone, 24 hours after 10 μmol/kg i.v., ICP-MS, n=7",0.07±0.02 % ID/g
same,"Gd (% ID/g) @ 14-days, Bone","[2]; rat, bone, 14 days after 10 μmol/kg i.v., ICP-MS, n=8",0.01 % ID/g
same,"Gd (% ID/g) @ 14-days, Kidney","[2]; rat, kidney, 14 days after 10 μmol/kg i.v., ICP-MS, n=8",0.33±0.12 % ID/g
same,"Area under the ΔCNR curve (AUC), liver vs muscle","[3]; CCl4 treated mice (10 weeks), n=8, 10 μmol/kg i.v.",601±150
same,ΔCNR at 10 minutes post CM-101,"[3]; CCl4 treated mice, n=8, 10 μmol/kg i.v.",18.3±6.5
same,"Area under the ΔCNR curve (AUC), liver vs muscle",[3]; [6],163±54
same,ΔCNR at 10 minutes post CM-101,[3]; [6],5.2±1.0
same,Gd recovered found in the feces,Gd elimination route,0.8%
same,Gd recovered found in the urine,Gd elimination route,99.2%
same,ΔCNR at 15 minutes post CM-101,"[4]; BDL rats, n=8, 10 μmol/kg i.v.",13.6±3.2
same,Change in liver R1 relaxation rate (ΔR1) 30 minutes post CM-101 injection,"[4]; BDL rats, n=8, 1.5 T",0.50 ± 0.23 s⁻¹
same,"Area under the ΔCNR curve (AUC), liver vs muscle","[4]; BDL rats, n=8, 19 days post procedure, 10 μmol/kg i.v.",73.1±17.1
same,"Area under the ΔCNR curve (AUC), liver vs muscle",[4]; [7],23.2±15.2
same,ΔCNR at 15 minutes post CM-101,[4]; [7],5.7±4.2
same,Change in liver R1 relaxation rate (ΔR1) 30 minutes post CM-101 injection,"[4]; sham rats, n=11, 1.5 T",0.15 ± 0.14 s⁻¹
same,Intact CM-101 as % of circulating Gd in plasma,[5]; 60 – 120 minutes post injection,about 50%
same,Intact CM-101 as % of circulating Gd in plasma,[5]; 3 minutes post injection,97%
same,Intact CM-101 as % of circulating Gd in plasma,[5]; 15 minutes post injection,77%
